This note sets out measurements from ChEMBL document CHEMBL4433213, “Investigation on 2',3'-O-Substituted ATP Derivatives and Analogs as Novel P2X3 Receptor Antagonists” (ACS Med Chem Lett, 2019).

In one assay the target is T1, P2X purinoceptor 2 (Homo sapiens, UniProt Q9UBL9).
T1 sequence (Q9UBL9 whole entry): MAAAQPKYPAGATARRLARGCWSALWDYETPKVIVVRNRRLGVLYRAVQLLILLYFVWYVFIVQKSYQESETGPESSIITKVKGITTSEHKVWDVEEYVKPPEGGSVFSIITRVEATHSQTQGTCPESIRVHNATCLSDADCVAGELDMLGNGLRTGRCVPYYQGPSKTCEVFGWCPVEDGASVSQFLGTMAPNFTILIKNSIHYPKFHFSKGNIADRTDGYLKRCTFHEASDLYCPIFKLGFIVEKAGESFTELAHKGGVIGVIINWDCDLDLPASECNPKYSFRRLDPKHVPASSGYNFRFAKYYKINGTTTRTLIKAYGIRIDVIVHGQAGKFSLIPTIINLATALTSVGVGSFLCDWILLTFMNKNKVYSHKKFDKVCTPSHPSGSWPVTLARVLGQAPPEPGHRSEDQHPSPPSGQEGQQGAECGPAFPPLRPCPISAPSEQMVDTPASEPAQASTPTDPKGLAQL
Nature of the assay: Antagonist activity at human P2X2R transfected in human 1321N1 cells assessed as inhibition of ATP-induced calcium influx. The assay is classed as cell-based. The essentials: (§1)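 1321N1 astrocytoma cells stably expressing human P2X1, P2X2, P2X3 or P2X4 receptor. Calcium influx was induced by ATP at the EC80 for each subtype. Results are given as IC50 (μM) or % inhibition at the indicated concentration.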

Assay [1] addresses T2, P2X purinoceptor 3 (Mus musculus, UniProt Q3UR32).
T2 sequence (Q3UR32 whole entry): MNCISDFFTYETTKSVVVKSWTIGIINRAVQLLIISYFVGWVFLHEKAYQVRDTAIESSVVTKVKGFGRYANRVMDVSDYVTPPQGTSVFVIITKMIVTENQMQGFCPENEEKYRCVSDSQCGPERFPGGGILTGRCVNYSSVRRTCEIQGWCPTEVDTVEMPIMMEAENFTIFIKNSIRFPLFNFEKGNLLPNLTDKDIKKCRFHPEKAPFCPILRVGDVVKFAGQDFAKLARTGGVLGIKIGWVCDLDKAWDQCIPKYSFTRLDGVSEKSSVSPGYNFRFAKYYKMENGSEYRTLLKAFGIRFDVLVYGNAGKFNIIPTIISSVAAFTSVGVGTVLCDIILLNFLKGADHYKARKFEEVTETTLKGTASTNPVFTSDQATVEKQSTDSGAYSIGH
Nature of the assay: Antagonist activity at P2X3R in mouse TG sensory neurons assessed as inhibition of P2X3R agonist alpha,beta-meATP-induced current at -65 mV holding potential by whole cell voltage clamp method. In outline:
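Mouse trigeminal sensory neurons were recorded by whole-cell patch clamp. Test compound (0.001–10 μM) was applied before 10 μM α,β-meATP, and inhibition of the agonist-evoked P2X3 current was measured. IC50 was taken from concentration–inhibition curves. N = 5–6 cells.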

For a further assay, the target named is T3, P2X purinoceptor 7 (Homo sapiens, UniProt Q99572).
T3 sequence (Q99572 whole entry): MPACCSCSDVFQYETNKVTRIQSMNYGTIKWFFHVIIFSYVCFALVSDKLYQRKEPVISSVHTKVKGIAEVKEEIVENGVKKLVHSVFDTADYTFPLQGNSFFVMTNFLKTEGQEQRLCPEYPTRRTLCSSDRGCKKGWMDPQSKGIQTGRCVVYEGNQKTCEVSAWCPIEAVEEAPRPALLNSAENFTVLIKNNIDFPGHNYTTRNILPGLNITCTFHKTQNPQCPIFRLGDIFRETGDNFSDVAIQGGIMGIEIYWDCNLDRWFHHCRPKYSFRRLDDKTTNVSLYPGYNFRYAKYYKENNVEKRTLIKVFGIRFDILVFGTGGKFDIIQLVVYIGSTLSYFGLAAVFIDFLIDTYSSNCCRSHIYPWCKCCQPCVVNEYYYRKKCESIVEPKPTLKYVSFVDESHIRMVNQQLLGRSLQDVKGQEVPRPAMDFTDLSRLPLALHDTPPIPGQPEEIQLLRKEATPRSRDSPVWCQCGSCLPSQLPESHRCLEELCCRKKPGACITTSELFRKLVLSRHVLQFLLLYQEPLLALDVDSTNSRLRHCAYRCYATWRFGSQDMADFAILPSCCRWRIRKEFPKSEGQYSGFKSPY
Nature of the assay: Antagonist activity at human P2X7R transfected in human 1321N1 cells assessed as inhibition of Bz-ATP-induced calcium influx. The format is cell-based.

Assay [2] addresses T4, P2X purinoceptor 7 (Homo sapiens) (UniProt Q99572).
T4 sequence (whole entry): T3 sequence (Q99572 whole entry)
Nature of the assay: Antagonist activity at human P2X7R transfected in human 1321N1 cells assessed as inhibition of Bz-ATP-induced calcium influx relative to control. The format is cell-based. The note with it: concentration not given here.

Assay [3] deals with T5, P2X purinoceptor 3 (Homo sapiens, UniProt P56373).
T5 sequence (P56373 whole entry): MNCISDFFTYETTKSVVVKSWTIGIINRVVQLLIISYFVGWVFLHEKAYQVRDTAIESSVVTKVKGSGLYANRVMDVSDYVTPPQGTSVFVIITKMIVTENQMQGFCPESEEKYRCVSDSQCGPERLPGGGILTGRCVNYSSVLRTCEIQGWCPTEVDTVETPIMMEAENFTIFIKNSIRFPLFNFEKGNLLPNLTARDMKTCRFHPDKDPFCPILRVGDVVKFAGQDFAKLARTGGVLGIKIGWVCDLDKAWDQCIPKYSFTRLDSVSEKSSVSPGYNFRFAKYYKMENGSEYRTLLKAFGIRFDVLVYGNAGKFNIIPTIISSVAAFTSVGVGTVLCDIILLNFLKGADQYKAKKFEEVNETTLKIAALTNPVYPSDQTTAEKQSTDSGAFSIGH
Nature of the assay: Antagonist activity at human P2X3R transfected in human 1321N1 cells assessed as inhibition of ATP-induced calcium influx. The assay is classed as cell-based. The essentials: as §1

Another assay deals with T6, P2X purinoceptor 1 (Homo sapiens, UniProt P51575).
T6 sequence (P51575 whole entry): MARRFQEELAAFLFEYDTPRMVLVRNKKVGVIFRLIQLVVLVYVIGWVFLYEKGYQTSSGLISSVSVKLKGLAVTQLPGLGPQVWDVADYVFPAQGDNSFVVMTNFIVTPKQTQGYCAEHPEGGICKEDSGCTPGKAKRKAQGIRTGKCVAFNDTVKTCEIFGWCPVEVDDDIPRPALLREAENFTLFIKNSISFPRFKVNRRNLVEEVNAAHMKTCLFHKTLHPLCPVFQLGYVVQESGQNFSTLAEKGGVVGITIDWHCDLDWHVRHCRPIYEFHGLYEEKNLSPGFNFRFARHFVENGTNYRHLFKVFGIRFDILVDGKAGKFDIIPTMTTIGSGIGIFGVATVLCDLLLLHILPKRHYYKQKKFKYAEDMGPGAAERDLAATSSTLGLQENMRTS
The assay can be described thus: Antagonist activity at human P2X1R transfected in human 1321N1 cells assessed as inhibition of ATP-induced calcium influx. The assay is classed as cell-based. The essentials:
as §1

The target in assay [4] is T7, P2X purinoceptor 3 (Mus musculus) (UniProt Q3UR32).
T7 sequence (whole entry): T2 sequence (Q3UR32 whole entry)
Nature of the assay: Agonist activity at P2X3R in mouse TG sensory neurons assessed as induction of channel current at 10 uM at -65 mV holding potential by whole cell voltage clamp method relative to alpha,beta-meATP.

Assay [5] has as its target T8, P2X purinoceptor 2 (Homo sapiens) (UniProt Q9UBL9).
T8 sequence (whole entry): T1 sequence (Q9UBL9 whole entry)
Nature of the assay: Antagonist activity at human P2X2R transfected in human 1321N1 cells assessed as inhibition of ATP-induced calcium influx relative to control. The format is cell-based. The following applies: concentration not given here. The essentials:
as §1

Molecules are shown by their SMILES. Activity calls are given as the source filed them. The calls are words filed in the database; no cut-off is given here.

As for `Nc1ncnc2c1ncn2[C@@H]1O[C@H](COP(=O)(O)OP(=O)(O)OP(=O)(O)O)[C@H]2OCO[C@H]21`, the IC50 on P2X purinoceptor 2 was above 100 µM; at P2X purinoceptor 3 [1], above 1 µM; at P2X purinoceptor 7 it was above 100 µM; at P2X purinoceptor 3 [3] it was above 100 µM; at P2X purinoceptor 1, above 100 µM. The results for the inhibition in assay [2] and in assay [5] were 21% and 36%, respectively. Also, the outcome in assay [4] was inactive.

Regarding `CC1(C)O[C@@H]2[C@H](O1)[C@@H](COP(=O)(O)OP(=O)(O)OP(=O)(O)O)O[C@H]2n1cnc2c(N)ncnc21`, the IC50 on P2X purinoceptor 2 was above 100 µM; at P2X purinoceptor 3 [1], 0.024 µM; on P2X purinoceptor 7, above 100 µM; on P2X purinoceptor 3 [3] it was 4.11 µM; on P2X purinoceptor 1 it was 41.1 µM. Besides, the inhibition was 5% in assay [2] and 6% in assay [5]. In assay [4], the result was inactive.

On to `Nc1ncnc2c1ncn2[C@@H]1O[C@H](COP(=O)(O)CP(=O)(O)OP(=O)(O)O)[C@H]2OC3(CCCCC3)O[C@H]21`, for which the IC50 is above 100 µM on P2X purinoceptor 2; 0.127 µM on P2X purinoceptor 3 [1]; above 100 µM at P2X purinoceptor 7; 17.5 µM at P2X purinoceptor 3 [3]; above 100 µM at P2X purinoceptor 1. The inhibition in assay [2] was -1%; in assay [5], 9%. The result in assay [4] was inactive.
